Measurements: ChEMBL document CHEMBL4145463, “New insights into structure-activity relationship of ipomoeassin F from its bioisosteric 5-oxa/aza analogues” (Eur J Med Chem, 2018)

Legend:
[1] = system: HeLa; test: Cytotoxicity against human HeLa cells after 72 hrs; format: functional, cell-based
[2] = system: L929; test: Cytotoxicity against mouse L929 cells after 72 hrs; format: cell-based; settings: L929, 72 h
[3] = system: MDA-MB-231; test: Cytotoxicity against human MDA-MB-231 cells assessed as reduction in cell viability after 72 hrs by Alamar Blue assay; format: functional, cell-based; settings: MDA-MB-231, 72 h
How it was run: (§1)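 Cells were seeded at 5,000 per well and preincubated 24 h at 37 °C in 5% CO2. They were then exposed for 72 h to gradient dilutions in complete DMEM/HIGH medium, made from 10 mM DMSO stocks, with DMSO below 0.5%. Fresh medium with 10% AlamarBlue was incubated 3 h and read at 580 nm (620 nm reference). Viability was taken versus DMSO-treated cells, and IC50 was fitted from viability–concentration plots; triplicate.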

[4] = system: MCF-10A; test: Cytotoxicity against human MCF10A cells assessed as reduction in cell viability after 72 hrs by Alamar Blue assay; format: cell-based; how it was run: as §1
[5] = system: MCF7; test: Cytotoxicity against human MCF7 cells assessed as reduction in cell viability after 72 hrs by MTT assay; format: functional, cell-based; settings: MCF7, 72 h
[6] = Cytotoxicity against human H522-T1 cells after 72 hrs; format: functional, cell-based; settings: H522-T1, 72 h
[7] = system: U-937; test: Cytotoxicity against human U937 cells after 72 hrs; format: functional, cell-based; settings: U-937, 72 h
[8] = system: MDA-MB-435; test: Cytotoxicity against human MDA-MB-435 cells after 72 hrs; format: functional, cell-based; settings: MDA-MB-435, 72 h
[9] = system: HT-29; test: Cytotoxicity against human HT-29 cells after 72 hrs; format: functional, cell-based; settings: HT-29, 72 h
[10] = system: A2780; test: Cytotoxicity against human A2780 cells after 72 hrs; format: functional, cell-based; settings: A2780, 72 h
[11] = system: Panel NCI-60 (60 carcinoma cell lines); test: Growth inhibition of human NCI60 cells after 48 hrs by SRB assay; format: functional

Structure (SMILES) | IC50 [1] [µM] | IC50 [2] [µM] | IC50 [3] [µM] | IC50 [4] [µM] | IC50 [5] [µM] | IC50 [6] [µM] | IC50 [7] [µM] | IC50 [8] [µM] | IC50 [9] [µM] | also measured
C/C=C(\C)C(=O)O[C@@H]1[C@@H](O)[C@@H]2O[C@H]3[C@H](O[C@@H](CCC)CCCCC[C@H](O)C(=O)CCC(=O)OC[C@@H](O2)[C@H]1OC(=O)/C=C/c1ccccc1)O[C@H](C)[C@H](OC(C)=O)[C@@H]3O [IPOMOEASSIN C] | 1.5 | > 1 | – | – | – | – | – | – | – | –
C/C=C(\C)C(=O)O[C@@H]1[C@@H](O)[C@@H]2O[C@H]3[C@H](O[C@@H](CCCCC)CCCCCOC(=O)CCC(=O)OC[C@@H](O2)[C@H]1OC(=O)/C=C/c1ccccc1)O[C@H](C)[C@H](OC(C)=O)[C@@H]3O | – | – | 0.0315 | 0.0269 | 0.0812 | – | – | – | – | –
C/C=C(\C)C(=O)O[C@@H]1[C@@H](O)[C@@H]2O[C@H]3[C@H](O[C@@H](CCC)CCCCCCC(=O)CCC(=O)OC[C@@H](O2)[C@H]1OC(=O)/C=C/c1ccccc1)O[C@H](C)[C@H](O)[C@@H]3O [IPOMOEASSIN B] | 2.5 | – | – | – | – | 1.07 | 0.134 | 2.7 | 0.396 | –
C/C=C(\C)C(=O)O[C@@H]1[C@@H](O)[C@@H]2O[C@H]3[C@H](O[C@@H](CCCCC)CCCCCNC(=O)CCC(=O)OC[C@@H](O2)[C@H]1OC(=O)/C=C/c1ccccc1)O[C@H](C)[C@H](OC(C)=O)[C@@H]3O | – | – | 0.0487 | 0.0752 | 0.351 | – | – | – | – | –
C/C=C(\C)C(=O)O[C@@H]1[C@@H](O)[C@@H]2O[C@H]3[C@H](O[C@@H](CCC)CCCCC[C@H](OC(C)=O)C(=O)CCC(=O)OC[C@@H](O2)[C@H]1OC(=O)/C=C/c1ccccc1)O[C@H](C)[C@H](OC(C)=O)[C@@H]3O [IPOMOEASSIN D] | 0.032 | 0.135 | – | – | – | 0.0232 | 0.0079 | 0.0199 | 0.0118 | –
C/C=C(\C)C(=O)O[C@@H]1[C@@H](O)[C@H](O[C@H]2[C@H](O[C@@H](CCCCC)CCCCC/N=C3/CCC(=O)O3)O[C@H](C)[C@H](OC(C)=O)[C@@H]2O)O[C@H](COC(=O)/C=C/c2ccccc2)[C@H]1O | – | – | > 25 | – | > 25 | – | – | – | – | –
C/C=C(\C)C(=O)O[C@@H]1[C@@H](O)[C@@H]2O[C@H]3[C@H](O[C@@H](CCCCC)CCCCCCC(=O)CCC(=O)OC[C@@H](O2)[C@H]1OC(=O)/C=C/c1ccccc1)O[C@H](C)[C@H](OC(C)=O)[C@@H]3O | – | 0.0074 | – | 0.0051 | – | 0.0129 | 0.0026 | 0.0094 | 0.0042 | IC50 [10]: 0.036 µM; GI50 [11]: 0.03 µM
C/C=C(\C)C(=O)O[C@@H]1[C@@H](O)[C@@H]2O[C@H]3[C@H](O[C@@H](CCC)CCCCCCC(=O)CCC(=O)OC[C@@H](O2)[C@H]1OC(=O)/C=C/c1ccccc1)O[C@H](C)[C@H](OC(C)=O)[C@@H]3O [IPOMOEASSIN A] | 0.064 | 0.0778 | – | – | – | 0.109 | 0.0202 | 0.0426 | 0.0461 | –
C/C=C(\C)C(=O)O[C@@H]1[C@@H](O)[C@@H]2O[C@H]3[C@H](O[C@@H](CCCCC)C/C=C\CCOC(=O)CCC(=O)OC[C@@H](O2)[C@H]1OC(=O)/C=C/c1ccccc1)O[C@H](C)[C@H](OC(C)=O)[C@@H]3O | – | – | 0.26 | – | 0.817 | – | – | – | – | –
C/C=C(\C)C(=O)O[C@@H]1[C@@H](O)[C@@H]2O[C@H]3[C@H](O[C@@H](CCCCC)CC=CCCCC(=O)CCC(=O)OC[C@@H](O2)[C@H]1OC(=O)/C=C/c1ccccc1)O[C@H](C)[C@H](OC(C)=O)[C@@H]3O (mixture of isomers) | – | – | 0.0683 | 0.0272 | 0.307 | – | – | – | – | –
C/C=C(\C)C(=O)O[C@@H]1[C@@H](O)[C@@H]2O[C@H]3[C@H](O[C@@H](CCCCC)CCCCCN(C)C(=O)CCC(=O)OC[C@@H](O2)[C@H]1OC(=O)/C=C/c1ccccc1)O[C@H](C)[C@H](OC(C)=O)[C@@H]3O | – | – | 0.0144 | 0.0175 | 0.0692 | – | – | – | – | –
C/C=C(\C)C(=O)O[C@@H]1[C@@H](O)[C@@H]2O[C@H]3[C@H](O[C@@H](CCCCC)CCCCOC(=O)CCC(=O)OC[C@@H](O2)[C@H]1OC(=O)/C=C/c1ccccc1)O[C@H](C)[C@H](OC(C)=O)[C@@H]3O | – | – | 0.29 | – | 0.711 | – | – | – | – | –
C/C=C(\C)C(=O)O[C@@H]1[C@@H](O)[C@@H]2O[C@H]3[C@H](O[C@@H](CCC)CCCCC[C@H](OC(C)=O)C(=O)CCC(=O)OC[C@@H](O2)[C@H]1OC(=O)/C=C/c1ccccc1)O[C@H](C)[C@H](O)[C@@H]3O [IPOMOEASSIN E] | 4.3 | > 1 | – | – | – | 0.967 | 0.163 | 1.63 | 0.393 | –
C/C=C(\C)C(=O)O[C@@H]1[C@@H](O)[C@@H]2O[C@H]3[C@H](O[C@@H](CCCCC)C/C=C/CCOC(=O)CCC(=O)OC[C@@H](O2)[C@H]1OC(=O)/C=C/c1ccccc1)O[C@H](C)[C@H](OC(C)=O)[C@@H]3O | – | – | 0.808 | – | 3.28 | – | – | – | – | –
